Data set [1] can be described thus: Inhibition of HDAC in human HeLa nuclear extract using Fluor de Lys as substrate after 15 mins by fluorescence assay.
The test system of the next data set is PC-3. The data set is described as follows: Anti-proliferative activity against human PC3 cells after 48 hrs by MTT assay. It counts as functional, cell-based. Particulars: PC-3, 48 h.
Data set [2] in a line: in vivo. Particulars: Sprague-Dawley, rat, iv, 2 mg/kg.
The nature of data set [3]: in vivo. Conditions: Sprague-Dawley, rat, po, 20 mg/kg.
For data set [4], the system named is A549. Description: Anti-proliferative activity against human A549 cells after 48 hrs by MTT assay. Particulars: A549, 48 h. It counts as functional, cell-based. For orientation: Tetrazolium dyes change colour on reduction, which living cells bring about.
In a further data set the test system is MRC5. The data set is described as follows: Anti-proliferative activity against human MRC5 cells after 48 hrs by MTT assay. It counts as ADME, cell-based. Particulars: MRC5, 48 h.
The subject of data set [5] is A549. Description: Antitumor activity against human A549 cells xenografted in mouse assessed as tumor growth inhibition at 40 mg/kg, ip administered once every other day for 21 days relative to control. Particulars: 504 h, read-out: TGI. It counts as functional. In a few lines:
(§1)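 Mice bearing non-small cell lung cancer A549 xenografts were given the compound ip at 20 or 40 mg/kg once every other day for a 21-day efficacy study.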
A general note: In xenograft studies the graft and the host belong to different species.

Data set [6] in a line: Cmax in Sprague-Dawley rat at 20 mg/kg, po by HPLC method. Type of data set: ADME, organism-based. The arrangement: dose 20 mg/kg, route oral. Conditions: in vivo. Put shortly: (§2)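 Female Sprague-Dawley rats were dosed with the compound at 2 mg/kg iv (for clearance and terminal half-life) or 20 mg/kg orally (for Cmax, Tmax and oral bioavailability). Blood was collected at various time points up to 24 h, and plasma was analyzed by HPLC coupled to triple quadrupole mass spectrometry.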

The subject of data set [7] is A549. Description: Antitumor activity against human A549 cells xenografted in mouse assessed as tumor growth inhibition at 20 mg/kg, ip administered once every other day for 21 days relative to control. Particulars: 504 h, read-out: TGI. Type of data set: functional. In a few lines:
as §1

For a further data set, the target named is T1, Histone deacetylase 8 (Homo sapiens, UniProt Q9BY41).
T1 sequence (Q9BY41 whole entry): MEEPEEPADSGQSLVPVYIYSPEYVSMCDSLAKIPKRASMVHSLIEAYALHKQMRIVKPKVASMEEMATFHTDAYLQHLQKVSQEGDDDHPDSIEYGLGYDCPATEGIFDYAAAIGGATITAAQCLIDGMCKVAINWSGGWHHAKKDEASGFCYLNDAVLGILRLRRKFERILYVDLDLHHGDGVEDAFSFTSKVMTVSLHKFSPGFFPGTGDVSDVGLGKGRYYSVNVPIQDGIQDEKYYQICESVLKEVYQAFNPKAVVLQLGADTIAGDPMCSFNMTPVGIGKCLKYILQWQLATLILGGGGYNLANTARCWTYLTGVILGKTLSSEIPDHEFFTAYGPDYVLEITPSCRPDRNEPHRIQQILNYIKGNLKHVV
Description: Inhibition of HDAC8 (unknown origin).

In a further data set the test system is K562. The data set is described as follows: Anti-proliferative activity against human K562 cells after 48 hrs by MTT assay. Type of data set: functional, cell-based. Conditions: K562, 48 h.
For a further data set, the target named is Histone deacetylase 1 (Homo sapiens, UniProt Q13547). The data set is described as follows: Inhibition of HDAC1 (unknown origin).
Histone deacetylase 1, sequence (Q13547 whole entry): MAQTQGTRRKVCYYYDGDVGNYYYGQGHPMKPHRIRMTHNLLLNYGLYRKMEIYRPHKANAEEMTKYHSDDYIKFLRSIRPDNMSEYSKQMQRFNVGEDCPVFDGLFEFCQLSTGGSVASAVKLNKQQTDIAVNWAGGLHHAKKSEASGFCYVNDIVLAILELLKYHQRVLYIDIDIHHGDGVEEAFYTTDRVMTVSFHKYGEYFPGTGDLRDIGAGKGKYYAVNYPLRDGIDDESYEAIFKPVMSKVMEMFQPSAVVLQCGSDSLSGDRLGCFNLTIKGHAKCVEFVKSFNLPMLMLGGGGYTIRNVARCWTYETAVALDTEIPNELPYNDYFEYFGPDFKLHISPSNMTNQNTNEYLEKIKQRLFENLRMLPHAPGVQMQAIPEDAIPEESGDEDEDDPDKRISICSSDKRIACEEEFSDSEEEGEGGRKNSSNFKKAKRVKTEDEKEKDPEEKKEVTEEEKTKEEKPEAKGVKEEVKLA
Data set [8] addresses T2, Protein deacetylase HDAC6 (Homo sapiens, UniProt Q9UBN7).
T2 sequence (Q9UBN7 whole entry): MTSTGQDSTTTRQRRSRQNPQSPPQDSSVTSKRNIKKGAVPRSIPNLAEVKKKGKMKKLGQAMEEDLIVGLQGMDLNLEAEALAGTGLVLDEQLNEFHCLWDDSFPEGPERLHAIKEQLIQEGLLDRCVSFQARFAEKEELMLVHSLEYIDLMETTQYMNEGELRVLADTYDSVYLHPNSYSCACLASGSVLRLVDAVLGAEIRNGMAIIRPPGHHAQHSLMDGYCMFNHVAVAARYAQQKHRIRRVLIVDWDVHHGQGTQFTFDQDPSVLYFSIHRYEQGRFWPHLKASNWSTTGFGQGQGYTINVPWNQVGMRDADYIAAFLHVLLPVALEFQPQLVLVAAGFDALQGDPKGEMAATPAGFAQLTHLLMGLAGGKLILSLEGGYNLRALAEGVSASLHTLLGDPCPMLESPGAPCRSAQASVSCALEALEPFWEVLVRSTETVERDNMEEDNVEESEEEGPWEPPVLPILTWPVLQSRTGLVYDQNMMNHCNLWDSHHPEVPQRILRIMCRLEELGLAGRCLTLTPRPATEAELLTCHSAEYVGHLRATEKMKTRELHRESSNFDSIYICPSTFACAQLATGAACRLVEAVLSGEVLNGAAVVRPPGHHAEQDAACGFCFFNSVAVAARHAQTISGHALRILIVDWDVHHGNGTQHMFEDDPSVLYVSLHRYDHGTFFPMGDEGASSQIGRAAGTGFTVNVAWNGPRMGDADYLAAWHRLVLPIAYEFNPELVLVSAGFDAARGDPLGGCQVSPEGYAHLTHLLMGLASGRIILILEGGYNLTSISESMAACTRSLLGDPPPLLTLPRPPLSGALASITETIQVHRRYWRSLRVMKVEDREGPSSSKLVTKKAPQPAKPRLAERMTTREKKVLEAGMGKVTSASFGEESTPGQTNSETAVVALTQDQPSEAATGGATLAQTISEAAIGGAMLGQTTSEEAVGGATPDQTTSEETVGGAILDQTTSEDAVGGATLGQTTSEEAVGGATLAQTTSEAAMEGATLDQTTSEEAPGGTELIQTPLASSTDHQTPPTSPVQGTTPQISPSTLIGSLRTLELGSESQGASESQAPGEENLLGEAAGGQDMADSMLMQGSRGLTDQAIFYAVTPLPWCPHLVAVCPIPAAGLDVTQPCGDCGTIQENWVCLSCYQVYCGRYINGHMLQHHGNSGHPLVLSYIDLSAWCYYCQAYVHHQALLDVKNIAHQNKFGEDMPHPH
Description: Inhibition of HDAC6 (unknown origin).

In the next data set the test system is Mus musculus. The data set is described as follows: Toxicity in mouse xenografted with human A549 cells at 20 to 40 mg/kg, ip administered once every other day for 21 days. It counts as organism-based. Conditions: in vivo, 504 h. In a few lines:
as §1

Data set [9] can be described thus: Oral bioavailability in Sprague-Dawley rat at 20 mg/kg by HPLC method. It counts as ADME, organism-based. Conditions: in vivo. Put shortly:
as §2

Data set [10] deals with Voltage-gated inwardly rectifying potassium channel KCNH2 (Homo sapiens, UniProt Q12809). Description: Inhibition of recombinant human ERG expressed in HEK293 cells at -80 mV holding potential measured for 9 mins by Qpatch clamp method. It counts as cell-based. A general note: Patch clamp records ionic current or voltage across a cell membrane.
Voltage-gated inwardly rectifying potassium channel KCNH2, sequence (Q12809 whole entry): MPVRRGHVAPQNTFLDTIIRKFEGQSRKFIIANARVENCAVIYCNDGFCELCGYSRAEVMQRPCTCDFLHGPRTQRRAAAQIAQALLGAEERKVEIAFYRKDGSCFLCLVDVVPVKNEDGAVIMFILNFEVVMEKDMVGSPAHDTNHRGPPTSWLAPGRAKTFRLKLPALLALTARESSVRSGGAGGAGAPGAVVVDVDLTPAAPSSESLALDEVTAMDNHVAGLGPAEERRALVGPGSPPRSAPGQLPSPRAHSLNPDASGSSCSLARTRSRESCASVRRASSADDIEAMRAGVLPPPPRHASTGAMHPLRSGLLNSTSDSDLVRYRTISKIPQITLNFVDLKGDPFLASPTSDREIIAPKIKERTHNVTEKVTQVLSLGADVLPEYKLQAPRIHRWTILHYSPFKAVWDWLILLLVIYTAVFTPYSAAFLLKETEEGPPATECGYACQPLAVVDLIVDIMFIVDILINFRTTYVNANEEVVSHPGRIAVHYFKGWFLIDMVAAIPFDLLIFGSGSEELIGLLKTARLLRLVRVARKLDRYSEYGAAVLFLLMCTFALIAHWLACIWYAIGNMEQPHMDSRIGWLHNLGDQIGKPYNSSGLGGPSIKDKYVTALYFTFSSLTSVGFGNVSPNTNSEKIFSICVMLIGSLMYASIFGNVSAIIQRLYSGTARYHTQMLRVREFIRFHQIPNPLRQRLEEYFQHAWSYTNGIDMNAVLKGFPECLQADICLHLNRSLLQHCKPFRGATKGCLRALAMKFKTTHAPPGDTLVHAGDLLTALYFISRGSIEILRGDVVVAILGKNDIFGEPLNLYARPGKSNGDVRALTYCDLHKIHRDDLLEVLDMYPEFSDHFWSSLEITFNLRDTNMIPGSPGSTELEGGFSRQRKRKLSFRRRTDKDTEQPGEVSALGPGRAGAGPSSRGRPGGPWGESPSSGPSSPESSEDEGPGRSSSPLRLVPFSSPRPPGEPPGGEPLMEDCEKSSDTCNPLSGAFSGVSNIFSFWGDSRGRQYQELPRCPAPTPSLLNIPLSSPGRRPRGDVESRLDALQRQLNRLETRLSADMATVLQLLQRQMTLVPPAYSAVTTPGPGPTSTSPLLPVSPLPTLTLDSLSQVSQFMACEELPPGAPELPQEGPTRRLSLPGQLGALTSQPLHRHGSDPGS
Data set [11] is described as follows: Terminal half life in Sprague-Dawley rat at 2 mg/kg, iv by HPLC method. Conditions: in vivo, read-out: beta t1/2 (converted). Type of data set: ADME, organism-based. Put shortly: as §2
For a further data set, the system named is MDA-MB-231. The data set is described as follows: Anti-proliferative activity against human MDA-MB-231 cells after 48 hrs by MTT assay. Conditions: MDA-MB-231, 48 h. Type of data set: functional, cell-based.
For another data set, the system named is HCT-116. Description: Anti-proliferative activity against human HCT116 cells after 48 hrs by MTT assay. It counts as functional, cell-based. Conditions: HCT-116, 48 h.
Data set [12] is described as follows: Tmax in Sprague-Dawley rat at 20 mg/kg, po by HPLC method. Conditions: in vivo. It counts as ADME, organism-based. Put shortly: as §2
Data set [13] is described as follows: Clearance in Sprague-Dawley rat at 2 mg/kg, iv by HPLC method. Type of data set: ADME, organism-based. Conditions: in vivo. In a few lines:
as §2

As a reminder, the IC50 is the midpoint of a concentration-inhibition curve. With `Cc1ccc2ncnc(NCCCCCCC(=O)NO)c2c1`, the concentration for half-maximal inhibition (IC50) in [1] was found to be 20.2 nM.
A word on the bioavailability: it is dose-corrected exposure relative to a reference, in per cent. Read a high bioavailability as much systemic uptake. As for `O=C(CCCCCCC(=O)Nc1ccccc1)NO` [VORINOSTAT], the half-maximal inhibitory concentration (IC50) in the data set with PC-3 stood at 2920 nM. In “in vivo [2]”, this molecule had a half-life of 12 min. In “in vivo [3]”, the bioavailability amounted to 11%.
`O=C(CCCCCCNc1ncnc2cc(Cl)ccc12)NO`: in data set [1], the IC50 turned out to be 24.2 nM.
With `COc1cc2ncnc(NCCCCCC(=O)NO)c2cc1OC`, the IC50 in data set [1] was determined as 10.5 nM.
On the same count and under the same terms, next, `COCCOc1cc2ncnc(NCCCCCCC(=O)NO)c2cc1OCCOC`: 152 nM.
By Cmax is commonly meant the peak of the concentration-time curve. One may read the Tmax as the time from dosing to the highest level. The term clearance denotes a measure of how efficiently the substance is removed, as volume per time. Consider `O=C(CCCCCCNc1ncnc2ccc(Cl)cc12)NO`, for which the half-inhibitory concentration (IC50) in the data set with A549 [4] was 80 nM; in the data set with MRC5, 54900 nM; in data set [1], 3.08 nM; with PC-3, 760 nM; against Histone deacetylase 8, 1970 nM; with K562, 1210 nM. Moreover, the IC50 against Histone deacetylase 1 is 11 nM; in data set [8] it was 7 nM; in data set [10], above 30000 nM; in the data set with MDA-MB-231, 170 nM; in the data set with HCT-116, 2110 nM. The inhibition in vivo at 40 mg/kg in the data set on A549 [5] is 76.4%. In addition, the Cmax in data set [6] is 146 ng/mL. In addition, the inhibition in vivo at 20 mg/kg in the data set with A549 [7] stood at 53.1%. For the same molecule, the Activity result in the data set with Mus musculus is “Non-Toxic”. The bioavailability in [9] worked out at 16.8%. In addition, the half-life in data set [11] was 172 min. For the same molecule, in [12], the time of peak concentration (Tmax) was 15 min. Further, the clearance in data set [13] was 53 mL/min/kg.
With `O=C(CCCCCCNc1ncnc2ccccc12)NO`, in data set [1], the IC50 was 33.8 nM.
Still for that read-out and setting: the result for `COc1cc2ncnc(NCCCCCCC(=O)NO)c2cc1OC` reads 13.1 nM.
Regarding `Cc1cccc2c(NCCCCCCC(=O)NO)ncnc12`, the concentration for half-maximal inhibition (IC50) in data set [1] was found to be 55.2 nM.
Still for that read-out and setting: the result for `O=C(CCCCCNc1ncnc2ccccc12)NO` reads 41.2 nM; that for `O=C(CCCCCCNC(=O)c1ccccc1)NO`, above 2000 nM.
`O=C(CCCCCCNc1ncnc2ccc(F)cc12)NO`: the concentration for half-maximal inhibition (IC50) with A549 [4] was 147 nM; with MRC5, 76500 nM; in data set [1], 8.17 nM; in the data set on PC-3 it was 1020 nM; against Histone deacetylase 8, 1460 nM; with K562, 860 nM. For the same molecule, the IC50 is 13 nM against Histone deacetylase 1; 8 nM in data set [8]; above 30000 nM in data set [10]; 490 nM in the data set on MDA-MB-231; 3450 nM in the data set on HCT-116.
In data set [1], `O=C(CCCCCCNc1ncnc2ccc([N+](=O)[O-])cc12)NO` yielded a concentration for half-maximal inhibition (IC50) of 22.9 nM.
`Nc1ccc2ncnc(NCCCCCCC(=O)NO)c2c1`: in data set [1], the IC50 stood at 12.1 nM.
For `O=C(CCCCCCNc1ncnc2cc(F)ccc12)NO`, the concentration for half-maximal inhibition (IC50) in data set [1] was 20.7 nM.

Source of the values: ChEMBL document CHEMBL4043255, “Design, synthesis and biological evaluation of novel histone deacetylase inhibitors incorporating 4-aminoquinazolinyl systems as capping groups” (Bioorg Med Chem Lett, 2017).
